Source: PMC11734723 (Science Advances, 2025)

Assays:
Assay type in all cases: cell-based
TRPC4 = target: T1, TRPC4 (Mus musculus, UniProt Q9QUQ5); test: Carbachol-induced Sr2+ entry in TRPC4-overexpressing HEK293 cells; conditions: read-out: IC50 of Cch-induced Sr2+ entry; Cch 100 nM, Sr2+ 3 mM
T1 sequence (Q9QUQ5 1-890 isoform Q9QUQ5-2): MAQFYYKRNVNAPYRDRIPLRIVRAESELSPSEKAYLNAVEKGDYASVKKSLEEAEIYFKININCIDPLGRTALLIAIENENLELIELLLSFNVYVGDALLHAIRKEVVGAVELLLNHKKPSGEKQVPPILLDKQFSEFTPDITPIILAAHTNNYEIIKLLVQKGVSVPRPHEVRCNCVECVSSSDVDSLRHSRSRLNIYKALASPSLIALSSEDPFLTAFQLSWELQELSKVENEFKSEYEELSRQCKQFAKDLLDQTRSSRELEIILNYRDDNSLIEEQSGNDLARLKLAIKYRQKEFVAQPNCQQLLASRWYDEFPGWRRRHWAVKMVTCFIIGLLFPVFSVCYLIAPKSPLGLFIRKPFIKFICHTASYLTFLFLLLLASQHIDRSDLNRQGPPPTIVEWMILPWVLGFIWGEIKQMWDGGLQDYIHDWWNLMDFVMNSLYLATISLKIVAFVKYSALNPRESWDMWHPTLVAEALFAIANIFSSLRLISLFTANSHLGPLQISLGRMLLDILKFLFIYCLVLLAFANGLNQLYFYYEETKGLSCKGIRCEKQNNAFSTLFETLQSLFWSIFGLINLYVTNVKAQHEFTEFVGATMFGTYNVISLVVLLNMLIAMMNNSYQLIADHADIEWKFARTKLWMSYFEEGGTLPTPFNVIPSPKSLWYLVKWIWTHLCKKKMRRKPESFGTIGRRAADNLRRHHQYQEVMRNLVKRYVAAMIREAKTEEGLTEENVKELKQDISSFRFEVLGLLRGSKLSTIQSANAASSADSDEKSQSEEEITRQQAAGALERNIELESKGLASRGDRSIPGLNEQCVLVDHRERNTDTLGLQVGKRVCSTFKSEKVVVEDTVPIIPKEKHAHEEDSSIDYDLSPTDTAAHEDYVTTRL
Method in brief: (§1)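 HEK293 cells were electroporated with GFP-tagged TRPC4, TRPC5 or TRPC7, plated after 24 h and cultured 48 h under selection; only high-GFP cells were analysed. Coverslip cells were loaded with Fura2 (2 µM) and treated with carbachol (100 nM) plus test compound (0 to 100 µM). Entry was measured after adding Sr²⁺ (3 mM), read as the 340/380 ratio; n = 3 to 5.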

TRPC5 = target: T2, TRPC5 (Homo sapiens, UniProt Q9UL62); test: Carbachol-induced Sr2+ entry in TRPC5-overexpressing HEK293 cells; conditions: read-out: IC50 of Cch-induced Sr2+ entry; Cch 100 nM, Sr2+ 3 mM
T2 sequence (Q9UL62 1-973): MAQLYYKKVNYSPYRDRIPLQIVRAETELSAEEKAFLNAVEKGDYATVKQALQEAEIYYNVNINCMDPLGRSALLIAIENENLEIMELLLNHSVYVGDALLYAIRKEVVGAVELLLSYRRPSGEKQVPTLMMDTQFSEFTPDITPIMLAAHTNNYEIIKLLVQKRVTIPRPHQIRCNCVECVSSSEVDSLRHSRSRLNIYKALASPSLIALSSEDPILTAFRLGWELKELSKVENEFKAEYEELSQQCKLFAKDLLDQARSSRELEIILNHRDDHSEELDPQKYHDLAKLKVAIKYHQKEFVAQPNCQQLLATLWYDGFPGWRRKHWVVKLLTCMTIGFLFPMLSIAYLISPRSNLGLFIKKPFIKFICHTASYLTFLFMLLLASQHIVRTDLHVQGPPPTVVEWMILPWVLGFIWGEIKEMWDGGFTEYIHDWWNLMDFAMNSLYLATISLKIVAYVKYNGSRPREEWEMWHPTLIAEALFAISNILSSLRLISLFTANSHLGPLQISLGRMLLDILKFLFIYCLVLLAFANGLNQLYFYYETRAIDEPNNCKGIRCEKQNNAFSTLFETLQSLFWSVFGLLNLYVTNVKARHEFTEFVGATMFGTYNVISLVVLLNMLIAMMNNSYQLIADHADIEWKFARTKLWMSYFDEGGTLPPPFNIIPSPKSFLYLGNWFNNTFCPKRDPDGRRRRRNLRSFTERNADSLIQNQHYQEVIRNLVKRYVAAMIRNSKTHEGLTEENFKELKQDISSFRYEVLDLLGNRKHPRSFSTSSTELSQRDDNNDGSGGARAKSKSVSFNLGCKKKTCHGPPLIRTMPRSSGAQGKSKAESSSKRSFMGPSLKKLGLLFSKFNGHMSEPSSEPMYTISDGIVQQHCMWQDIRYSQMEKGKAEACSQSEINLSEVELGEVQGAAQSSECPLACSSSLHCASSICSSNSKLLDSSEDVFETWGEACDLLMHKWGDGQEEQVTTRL
Method in brief: as §1

[1] = test system: Cch-induced ER Ca2+ release; test: Carbachol-induced ER Ca2+ release in TRPC-overexpressing HEK293 cells; conditions: ELP-004 1 nM to 100 μM
Human PBMCs = test: Basal Ca2+ and Ca2+ oscillations in human PBMC-derived osteoclasts; conditions: ELP-004 100 nM; for effect on basal Ca2+ levels: 14 days
Method in brief: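 Human PBMCs cultured in αMEM with 10% FBS and human mCSF (50 ng/ml). At 24 h, RANKL (1 or 100 ng/ml) was added; 2–3 days later, human TNFα (2 ng/ml) and test compound (100 nM) were added where indicated. On day 14, coverslip cells were Fura2-loaded (2 µM, 30 min, RT) in buffer with 1 mM Ca²⁺ (pH 7.2) and de-esterified 30 min. Basal 340/380 ratio was recorded 3–5 min in 30–50 cells and plotted against variance.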

endogenous SOCE = test: Endogenous SOCE; conditions: read-out: IC50 of endogenous SOCE
Method in brief: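 Store-operated entry by Fura2 imaging. Cells were loaded with Fura2-AM (2 µM, 30 min, RT) and de-esterified 30 min. They were then exposed 10 min to thapsigargin (2 µM) plus varying test compound concentrations in nominally Ca²⁺-free Hepes buffer (pH 7.2). After a stable baseline, 1 mM Ca²⁺ was added and entry was followed as the 340/380 nm ratio.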

CCC(=O)N(C)c1ccc(Cl)c(Cl)c1 [ELP-004] was tested, and the IC50 (TRPC4) was 172 nM, the IC50 (TRPC5) was 11.5 nM and the “effect on Cch-induced ER Ca2+ release” value [1] was “no effect”. For the same compound, the “effect on basal Ca2+ levels” value (Human PBMCs; RANKL (100 ng/ml)) was “significantly lowered”, the “effect on Ca2+ oscillations” value (Human PBMCs; RANKL alone) was “no effect” and the “effect on basal Ca2+ levels” value (Human PBMCs; TNFα (2 ng/ml)/RANKL (1 ng/ml)) was “significantly lowered”. For the same compound, the “effect on Ca2+ oscillation generation” value (Human PBMCs; TNFα/RANKL) was “significantly lowered” and the IC50 (endogenous SOCE) was 100000 nM.
